According to ChEMBL document CHEMBL4699650, “SAR Investigation and Discovery of Water-Soluble 1-Methyl-1,4-dihydroindeno[1,2-c]pyrazoles as Potent Tubulin Polymerization Inhibitors” (J Med Chem, 2020):

Assays:
[1] = Antiproliferation activity against human A549/Taxol cells assessed as cell growth inhibition measured after 72 hrs by MTT assay; type: functional
Procedure, shortened: (§1)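 Cells grown in RPMI-1640 with 10% FBS at 37 °C, 5% CO2, seeded at 4−7 × 10³ cells/well and left to adhere overnight. Exposed to a range of concentrations for 72 h, then MTT (2.5 mg/mL stock) added for 4 h. Formazan dissolved in DMSO and absorbance read at 570 nm. GI50 taken as the concentration giving 50% growth inhibition, reported as mean ± SD of at least three independent experiments.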

[2] = Toxicity in Balb/c nude mouse xenografted with human HepG2 cells assessed as adverse signs at 5 to 10 mg/kg, iv administered every 2 days for 21 days; type: organism-based; details: in vivo, 504 h, dose 5-10 mg/kg, time 21 day
[3] = Toxicity in Balb/c nude mouse xenografted with human HepG2 cells assessed as adverse signs at 25 mg/kg, po qd administered for 21 days; type: organism-based; details: in vivo, 504 h, time 21 day
Procedure, shortened: (§2)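 Nude mice received 200 μL PBS with HepG2 cells (1 × 10⁷ cells/mL) subcutaneously in the right armpit. At 90 mm³ tumour volume, randomized to 5 per group. Dosed 25 mg/kg as a 2.5 mg/mL distilled-water solution, intragastric once daily for 21 days; distilled water as vehicle. Body weight recorded every 3 days; change given as initial vs end weight.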

[4] = tested on: HepG2; assay: Inhibition of cell migration in human HepG2 cells at 10 nM measured after 24 hrs by inverted light microscopy method based wound healing assay relative to control; type: functional
Procedure, shortened: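 Confluent HepG2 monolayer (seeded 3 × 10⁵ cells/well) scratched with a pipette tip and washed with PBS. Incubated in serum-free DMEM with compound at 2.5, 5 or 10 nM for 24 h; CA-4 run in parallel, DMSO as vehicle. Wound imaged at 0 and 24 h by inverted microscope and compared with control.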

[5] = tested on: HepG2; assay: Induction of apoptosis in human HepG2 cells assessed as necrotic cells at 20 nM incubated for 24 hrs by Annexin V-PE and 7-AAD staining based flow cytometry (reference value: 0.34 %); type: functional
Procedure, shortened: (§3)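 HepG2 cells seeded at 3 × 10⁵ cells/well, adhered overnight, exposed at 5, 10 or 20 nM for 12 or 24 h. Harvested into Annexin V binding buffer and stained with annexin V-PE and 7-AAD for 15 min at room temperature in the dark, then analysed by flow cytometry. Gates: live (−/−), early apoptotic (+/−), late apoptotic (+/+), necrotic (−/+).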

[6] = tested on: HepG2; assay: Induction of apoptosis in human HepG2 cells assessed as increase in cleaved caspase-3 expression incubated for 24 hrs by Western blot analysis; type: functional, cell-based; details: dose nM 2.5-20, time 24.0 hrs
Procedure, shortened: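 Lysates (20 μg protein) separated by 10% PAGE and blotted to PVDF. Probed for Bax, Bcl-2, cleaved caspase-3 and cleaved PARP, detected by ECL and quantified by densitometry.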

[7] = tested on: HepG2; assay: Antiproliferation activity against human HepG2 cells assessed as cell growth inhibition measured after 72 hrs by MTT assay; type: functional; procedure, shortened: as §1
[8] = Cytotoxicity against human L02 cells assessed as assessed as cell growth inhibition measured after 72 hrs by MTT assay; type: cell-based
Procedure, shortened: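 LO2 normal liver cells cultured in RPMI-1640/10% FBS at 37 °C, 5% CO2 and seeded at 4−7 × 10³ cells/well. Graded concentrations applied for 72 h, then MTT readout at 570 nm. GI50 is the concentration giving 50% growth inhibition, mean ± SD of at least three independent experiments.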

[9] = tested on: HepG2; assay: Induction of cell cycle arrest in human HepG2 cells assessed as accumulation in S phase at 20 nM incubated for 24 hrs by propidium iodide staining based flow cytometry (reference value: 26.65%); type: functional
[10] = tested on: HepG2; assay: Induction of apoptosis in human HepG2 cells assessed as necrotic cells at 10 nM incubated for 24 hrs by Annexin V-PE and 7-AAD staining based flow cytometry (reference value: 0.34 %); type: functional; procedure, shortened: as §3
[11] = tested on: HepG2; assay: Induction of cell cycle arrest in human HepG2 cells assessed as accumulation in S phase at 5 nM incubated for 24 hrs by propidium iodide staining based flow cytometry (reference value: 26.65%); type: functional
[12] = tested on: HepG2; assay: Induction of apoptosis in human HepG2 cells assessed as live cells at 10 nM incubated for 24 hrs by Annexin V-PE and 7-AAD staining based flow cytometry (reference value: 93.2%); type: functional; procedure, shortened: as §3
[13] = tested on: HepG2; assay: Induction of cell cycle arrest in human HepG2 cells assessed as accumulation in G1 phase at 10 nM incubated for 24 hrs by propidium iodide staining based flow cytometry (reference value: 60.76%); type: functional
[14] = Toxicity in Balb/c nude mouse xenografted with human HepG2 cells assessed as change in body weight at 25 mg/kg, po qd administered for 21 days measured at 3 days interval during compound dosing (reference value: - 17.2 % ); type: organism-based; details: in vivo, 504 h, time 21 day; procedure, shortened: as §2
[15] = Toxicity in Balb/c nude mouse xenografted with human HepG2 cells assessed as change in body weight at 5 mg/kg, iv administered every 2 days for 21 days (reference value: 7.8 % ); type: organism-based; details: in vivo, 504 h, time 21 day
[16] = tested on: HepG2; assay: Induction of apoptosis in human HepG2 cells assessed as early apoptotic cells at 5 nM incubated for 12 hrs by Annexin V-PE and 7-AAD staining based flow cytometry (reference value: 4.52%); type: functional; procedure, shortened: as §3
[17] = tested on: HepG2; assay: Induction of apoptosis in human HepG2 cells assessed as late apoptotic cells at 20 nM incubated for 12 hrs by Annexin V-PE and 7-AAD staining based flow cytometry (reference value: 2.79%); type: functional; procedure, shortened: as §3
[18] = tested on: HepG2; assay: Antitumor activity against human HepG2 cells xenografted in Balb/c nude mouse assessed as reduction in tumor volume at 5 mg/kg, iv administered every 2 days for 21 days and measured at 3 days interval during compound dosing; type: functional; set-up: scale not given: the % may be the effect or the level left; details: time 21 day
Procedure, shortened: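 Nude mice received 200 μL PBS containing HepG2 at 1 × 10⁷ cells/mL subcutaneously in the right armpit. Randomised at 90 mm³ tumour volume, five per group. Compound given iv as a 2.0 mg/mL solution in distilled water, 5 or 10 mg/kg every two days for 21 days, with a water vehicle group. Tumour volume (L × W²/2) and body weight recorded every 3 days. Inhibition = (1 − RTV treated/RTV vehicle) × 100%.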

[19] = tested on: A549; assay: Antiproliferation activity against human A549 cells assessed as cell growth inhibition measured after 72 hrs by MTT assay; type: functional; procedure, shortened: as §1
[20] = tested on: HepG2; assay: Induction of apoptosis in human HepG2 cells assessed as early apoptotic cells at 10 nM incubated for 12 hrs by Annexin V-PE and 7-AAD staining based flow cytometry (reference value: 4.52%); type: functional; procedure, shortened: as §3
[21] = Resistance index, ratio of GI50 for antiproliferation activity against human A549/Taxol cells to GI50 for antiproliferation activity against human A549 cells assessed as cell growth inhibition measured after 72 hrs by MTT assay
[22] = tested on: HepG2; assay: Induction of apoptosis in human HepG2 cells assessed as necrotic cells at 10 nM incubated for 12 hrs by Annexin V-PE and 7-AAD staining based flow cytometry (reference value: 0.55 %); type: functional; procedure, shortened: as §3
[23] = tested on: HepG2; assay: Induction of apoptosis in human HepG2 cells assessed as early apoptotic cells at 10 nM incubated for 24 hrs by Annexin V-PE and 7-AAD staining based flow cytometry (reference value: 4.16 %); type: functional; procedure, shortened: as §3

CCOc1cccc(Nc2nn(C)c3c2Cc2cc(OCC)c(OCCCN)cc2-3)c1
GI50 [1]: 14.7 nM | Activity [2]: Non-Toxic | Activity [3]: Non-Toxic | inhibition at 0.01 µM [4]: 58% | Activity [5]: 0.71% | Activity [6]: Dose-dependent effect | GI50 [7]: 2.4 nM | GI50 at 72 h [8]: 284 nM | Activity [9]: 8.43% | Activity [10]: 0.61% | Activity [11]: 30.66% | Activity [12]: 75.5% | Activity [13]: 17.07% | Activity [14]: -18.5% | Activity [15]: 8.4% | Activity [16]: 5.66% | Activity [17]: 6.42% | Activity [18]: 54% | GI50 [19]: 3.7 nM | Activity [20]: 9.58% | RatioGI50 [21]: 4 | Activity [22]: 0.92% | Activity [23]: 16.7%
